Results gathered from unrelated publications.
Target: G protein-coupled receptor kinase 3 (GRK3, Homo sapiens, UniProt P35626)
One construct used (P35626 1-688): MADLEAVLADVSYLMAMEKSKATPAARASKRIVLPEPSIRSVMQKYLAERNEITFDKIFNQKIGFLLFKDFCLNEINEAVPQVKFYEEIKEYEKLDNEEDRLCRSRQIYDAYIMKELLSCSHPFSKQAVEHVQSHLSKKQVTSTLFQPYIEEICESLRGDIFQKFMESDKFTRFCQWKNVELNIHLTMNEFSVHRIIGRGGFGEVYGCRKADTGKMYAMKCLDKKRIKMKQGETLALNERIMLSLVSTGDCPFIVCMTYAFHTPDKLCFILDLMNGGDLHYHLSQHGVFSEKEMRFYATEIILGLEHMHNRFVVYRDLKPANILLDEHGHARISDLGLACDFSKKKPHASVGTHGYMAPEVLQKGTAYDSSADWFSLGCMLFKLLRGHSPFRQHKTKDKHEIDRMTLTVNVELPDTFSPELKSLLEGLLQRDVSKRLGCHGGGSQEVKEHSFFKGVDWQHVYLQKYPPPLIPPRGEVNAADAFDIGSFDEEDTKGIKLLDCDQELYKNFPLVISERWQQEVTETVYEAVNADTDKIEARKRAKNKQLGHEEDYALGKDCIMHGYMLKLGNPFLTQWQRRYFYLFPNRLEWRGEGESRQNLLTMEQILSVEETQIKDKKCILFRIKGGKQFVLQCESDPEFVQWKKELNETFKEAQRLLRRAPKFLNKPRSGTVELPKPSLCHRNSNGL

SMILES	effect on	technique	concentration	remaining binding [%]
C=CC(=O)N1CCC(C(=O)NCC(=O)N2CCN(c3nc(-c4cnc(N)nc4C(F)F)nc(N4CCOCC4)n3)CC2)CC1	binding	competition with immobilised ligand	1 µM	100
c1cnn2ncc(-c3ccnc(N4CCC45COC5)n3)c2c1	binding		1 µM	29
O=C(c1ccc(Nc2nccc(-c3cc4ccccc4s3)n2)cc1)N1CCC(N2CCCC2)CC1	binding	competition with immobilised ligand	1 µM	64
Cc1nc(N2CC[C@@H](O)C2)ncc1-c1cc(C(F)(F)F)cc2[nH]ncc12	binding	competition with immobilised ligand	1 µM	87
O=C(c1ccc(Nc2ncc(Cl)c(-c3ccc(Cl)s3)n2)cc1)N1CCC(N2CCCC2)CC1	binding	competition with immobilised ligand	1 µM	46
O=C(Nc1ccc(Oc2ccc(F)cc2)cc1)N1CCc2ncccc2[C@H]1c1ccc(F)cc1	cell-free assay	competition with immobilised ligand	1 µM	95
Nc1ncc2c(n1)-c1c([nH]c3ccc(C#CC4CC4)cc13)CCCC2	binding	competition with immobilised ligand	1 µM	97
C[C@@H](c1ccc(-n2cnc3c(N)ncnc32)cc1)N1CCc2nn(C)c(Cc3ccccc3)c2C1=O	binding	competition with immobilised ligand	0.1 µM	87
CN(C)c1nccc(-c2cnn3ncccc23)n1	binding		1 µM	89
O=C(O)[C@@H]1[C@@H](Cn2nnc3ccccc3c2=O)CC[C@H]1C(=O)c1ccc(OCCC2CCOCC2)cc1	cell-free assay	competition with immobilised ligand	1 µM	100
COc1cnc(Nc2cccc(S(N)(=O)=O)c2)nc1N1CCN(c2ccccc2)CC1	binding	competition with immobilised ligand	1 µM	72
C[C@@H]1CCN(c2nccc(-c3cnn4ncccc34)n2)C1	binding		1 µM	56
O=C1CCc2cc(Nc3cc(OC4CCOCC4)c([N+](=O)[O-])cc3Cl)ccc2N1	cell-free assay	competition with immobilised ligand	1 µM	100
CN(c1nccc(-c2cnn3ncccc23)n1)C1CC1	binding		1 µM	100
O=C(Nc1c[nH]nc1C(=O)NC1CCNCC1)c1cc(F)cc(F)c1	binding	competition with immobilised ligand	1 µM	82
COc1ccc2c(c1)O[C@H](c1ccc(OC)c(OC)c1)C[C@@H]2NC(=O)C1(c2ccc3c(c2)OC(F)(F)O3)CC1	cell-free assay	competition with immobilised ligand	1 µM	100
CN(CCCC(F)(F)F)c1nccc(-c2cnn3ncccc23)n1	binding		1 µM	100
O=C(NCCCN1CCOCC1)c1ccc(Nc2nccc(-c3cc4ccccc4s3)n2)cc1	binding	competition with immobilised ligand	1 µM	88
FC(F)(F)c1ccc2c(c1)nc(-c1cccnc1)n2C1CC1	cell-free assay	competition with immobilised ligand	1 µM	76
F[C@@H]1CCN(c2nccc(-c3cnn4ncccc34)n2)C1	binding		1 µM	13
